# Source: ChEMBL document CHEMBL3244376, “Synthesis and biological activity of highly active alpha-aza analogues of luliberin” (1978)
# Calls of active or inactive are those of the source. The rule behind the calls is not given here. Where a SMILES comes first, the peptide text is derived from it. [ ]: non-standard residue; d: D form. The star is where a group is joined. pGlu = O=C1CC[C@@H](C(=O)O)N1; X2 = CN(N*)C(N)=O
# Legend:
# [1] = test system: Rattus norvegicus; test: Ovulation-inducing activity in androgen-sterilized constant-estrus rat at 10 ug, iv; assay type: functional, organism-based
# Summary of the method: (§1)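 Androgen-sterilized constant-estrus rats. Doses are given as μg per rat. The readout is ovulation, scored as the number of animals ovulating out of the number treated at each dose. Groups held 3 to 6 rats.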
# [2] = test system: Rattus norvegicus; test: Ovulation-inducing activity in iv dosed androgen-sterilized constant-estrus rat relative to luliberin; assay type: functional
# [3] = test system: Rattus norvegicus; test: Ovulation-inducing activity in androgen-sterilized constant-estrus rat at 0.10 ug, iv; assay type: functional, organism-based; summary of the method: as §1
# [4] = test system: Rattus norvegicus; test: Ovulation-inducing activity in androgen-sterilized constant-estrus rat at 0.0025 ug, iv; assay type: functional, organism-based; summary of the method: as §1
# [5] = test system: Rattus norvegicus; test: Ovulation-inducing activity in androgen-sterilized constant-estrus rat at 0.005 ug, iv; assay type: functional, organism-based; summary of the method: as §1
# [6] = test system: Rattus norvegicus; test: Ovulation-inducing activity in androgen-sterilized constant-estrus rat at 0.01 ug, iv; assay type: functional, organism-based; summary of the method: as §1
# [7] = test system: Rattus norvegicus; test: Ovulation-inducing activity in androgen-sterilized constant-estrus rat at 0.05 ug, iv; assay type: functional, organism-based; summary of the method: as §1
# [8] = test system: Rattus norvegicus; test: Ovulation-inducing activity in androgen-sterilized constant-estrus rat at 0.001 ug, iv; assay type: functional, organism-based; summary of the method: as §1
# [9] = test system: Rattus norvegicus; test: Ovulation-inducing activity in androgen-sterilized constant-estrus rat at 0.125 ug, iv; assay type: functional, organism-based; summary of the method: as §1
# [10] = test system: Rattus norvegicus; test: Ovulation-inducing activity in androgen-sterilized constant-estrus rat at 1.0 ug, iv; assay type: functional, organism-based; summary of the method: as §1
# [11] = test system: Rattus norvegicus; test: Ovulation-inducing activity in androgen-sterilized constant-estrus rat at 0.25 ug, iv; assay type: functional, organism-based; summary of the method: as §1
# [12] = test system: Rattus norvegicus; test: Ovulation-inducing activity in androgen-sterilized constant-estrus rat at 0.031 ug, iv; assay type: functional, organism-based; summary of the method: as §1
# [13] = test system: Rattus norvegicus; test: Ovulation-inducing activity in androgen-sterilized constant-estrus rat at 0.062 ug, iv; assay type: functional, organism-based; summary of the method: as §1
smiles,measurement,setting,value
CC(C)C[C@H](NC(=O)N(Cc1ccccc1)NC(=O)[C@H](Cc1ccc(O)cc1)NC(=O)[C@H](CO)NC(=O)[C@H](Cc1c[nH]c2ccccc12)NC(=O)[C@H](Cc1cnc[nH]1)NC(=O)[C@@H]1CCC(=O)N1)C(=O)N[C@@H](CCCNC(=N)N)C(=O)N1CCC[C@H]1C(=O)NNC(N)=O,Activity,[1],Active
CC(C)C[C@@H](C(=O)N[C@@H](CCCNC(=N)N)C(=O)N1CCC[C@H]1C(=O)NNC(N)=O)N(C)C(=O)[C@@H](Cc1ccccc1)NC(=O)[C@H](Cc1ccc(OC(C)(C)C)cc1)NC(=O)[C@H](CO)NC(=O)[C@H](Cc1c[nH]c2ccccc12)NC(=O)[C@H](Cc1cnc[nH]1)NC(=O)[C@@H]1CCC(=O)N1,fold change (FC),[2],5
same,Activity,[3],Active
CC(C)C[C@H](NC(=O)[C@@H](Cc1ccccc1)NC(=O)[C@H](Cc1ccc(O)cc1)NC(=O)[C@H](CO)NC(=O)[C@H](Cc1c[nH]c2ccccc12)NC(=O)[C@H](Cc1cnc[nH]1)NC(=O)[C@@H]1CCC(=O)N1)C(=O)N[C@@H](CCCNC(=N)N)C(=O)N1CCC[C@H]1C(=O)NNC(N)=O,fold change (FC),[2],5
same,Activity,[4],inactive
same,Activity,[5],Active
CC(C)C[C@H](NC(=O)[C@@H](Cc1ccccc1)NC(=O)[C@H](Cc1ccc(O)cc1)NC(=O)[C@H](CO)NC(=O)[C@H](Cc1c[nH]c2ccccc12)NC(=O)[C@H](Cc1cnc[nH]1)NC(=O)[C@@H]1CCC(=O)N1)C(=O)N[C@@H](CCCNC(=N)N)C(=O)N1CCC[C@H]1C(=O)NCC(N)=O,Activity,[5],inactive
same,Activity,[6],Active
CC(C)C[C@H](NC(=O)[C@@H](CO)NC(=O)[C@H](Cc1ccc(O)cc1)NC(=O)[C@H](CO)NC(=O)[C@H](Cc1c[nH]c2ccccc12)NC(=O)[C@H](Cc1cnc[nH]1)NC(=O)[C@@H]1CCC(=O)N1)C(=O)N[C@@H](CCCNC(=N)N)C(=O)N1CCC[C@H]1C(=O)NNC(N)=O,Activity,[7],Active
same,Activity,[8],inactive
CCNC(=O)N1CCCN1C(=O)[C@H](CCCNC(=N)N)NC(=O)[C@H](CC(C)C)NC(=O)[C@@H](Cc1ccccc1)NC(=O)[C@H](Cc1ccc(O)cc1)NC(=O)[C@H](CO)NC(=O)[C@H](Cc1c[nH]c2ccccc12)NC(=O)[C@H](Cc1cnc[nH]1)NC(=O)[C@@H]1CCC(=O)N1,Activity,[9],inactive
same,Activity,[10],Active
CC(C)C[C@H](NC(=O)CNC(=O)[C@H](Cc1ccc(O)cc1)NC(=O)[C@H](CO)NC(=O)[C@H](Cc1c[nH]c2ccccc12)NC(=O)[C@H](Cc1cnc[nH]1)NC(=O)[C@@H]1CCC(=O)N1)C(=O)N[C@@H](CCCNC(=N)N)C(=O)N1CCC[C@H]1C(=O)NN(C)C(N)=O ([pGlu]HWSYGLRP-X2),Activity,[11],inactive
same,Activity,[10],Active
CCNC(=O)[C@@H]1CCCN1C(=O)[C@H](CCCNC(=N)N)NC(=O)[C@H](CC(C)C)NC(=O)[C@@H](COC(C)(C)C)NC(=O)[C@H](Cc1ccc(O)cc1)NC(=O)[C@H](CO)NC(=O)[C@H](Cc1c[nH]c2ccccc12)NC(=O)[C@H](Cc1cnc[nH]1)NC(=O)[C@@H]1CCC(=O)N1,Activity,[3],Active
CC(C)C[C@@H](C(=O)N[C@@H](CCCNC(=N)N)C(=O)N1CCC[C@H]1C(=O)NNC(N)=O)N(C)C(=O)[C@@H](Cc1ccccc1)NC(=O)[C@H](Cc1ccc(O)cc1)NC(=O)[C@H](CO)NC(=O)[C@H](Cc1c[nH]c2ccccc12)NC(=O)[C@H](Cc1cnc[nH]1)NC(=O)[C@@H]1CCC(=O)N1,Activity,[5],inactive
same,Activity,[6],Active
CC(C)C[C@H](NC(=O)[C@@H](Cc1c[nH]c2ccccc12)NC(=O)[C@H](Cc1ccc(O)cc1)NC(=O)[C@H](CO)NC(=O)[C@H](Cc1c[nH]c2ccccc12)NC(=O)[C@H](Cc1cnc[nH]1)NC(=O)[C@@H]1CCC(=O)N1)C(=O)N[C@@H](CCCNC(=N)N)C(=O)N1CCC[C@H]1C(=O)NNC(N)=O,fold change (FC),[2],5
same,Activity,[12],inactive
same,Activity,[13],Active
